Measured values from ChEMBL document CHEMBL4330069, “Boosting the efficacy of anti-MRSA β-lactam antibiotics via an easily accessible, non-cytotoxic and orally bioavailable FtsZ inhibitor” (Eur J Med Chem, 2019).
Converted amounts (≈) assume the structure as drawn.

What was measured:
Format in all cases: functional
Staphylococcus aureus [1] = assay: Synergistic antibacterial activity against multidrug-resistant Staphylococcus aureus isolate 3589 in presence of methicillin by broth microdilution assay
Staphylococcus aureus [2] = assay: Synergistic antibacterial activity against multidrug-resistant Staphylococcus aureus isolate 2728 assessed as fractional Inhibitory concentration index in presence of cloxacillin by broth microdilution assay
Staphylococcus aureus [3] = assay: Synergistic antibacterial activity against multidrug-resistant Staphylococcus aureus isolate 2901 assessed as fractional Inhibitory concentration index in presence of cefuroxime by broth microdilution assay
Staphylococcus aureus [4] = assay: Synergistic antibacterial activity against multidrug-resistant Staphylococcus aureus isolate 231 in presence of cloxacillin by broth microdilution assay
How it was run: (§1)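 Clinical MRSA isolate panel; compound and β-lactam tested alone and in combination by CLSI broth microdilution, compounds dissolved in DMSO, growth inhibition scored by eye, run in duplicate. FIC index = FIC(compound) + FIC(drug), each the MIC in combination divided by the MIC alone; an index ≤ 0.5 was called synergy.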

Staphylococcus aureus [5] = assay: Antibacterial activity against multidrug-resistant Staphylococcus aureus isolate 358 by broth microdilution assay
How it was run: (§2)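 Broth microdilution MIC per CLSI guidelines against clinical MRSA isolates, for β-lactams and test compound alone and in combination. Compounds were dissolved in DMSO. Growth was read by eye, in duplicate. FIC index = FIC(compound) + FIC(drug); synergy defined as FIC index ≤0.5.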

Staphylococcus aureus [6] = assay: Synergistic antibacterial activity against multidrug-resistant Staphylococcus aureus isolate 3267 assessed as fractional Inhibitory concentration index in presence of amoxicillin by broth microdilution assay
Escherichia coli = assay: Antibacterial activity against Escherichia coli ATCC 25922 by broth microdilution assay
How it was run: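 Broth microdilution per CLSI guidelines; compounds dissolved in DMSO; single agents tested; growth inhibition read by eye; run in duplicate (table footnote states at least triplicates).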

Staphylococcus aureus [7] = assay: Synergistic antibacterial activity against multidrug-resistant Staphylococcus aureus isolate 2973 in presence of meropenem by broth microdilution assay
How it was run: (§3)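 CLSI broth microdilution on clinical MRSA isolates. MICs were measured for the β-lactam alone, the test agent alone and the two combined. Compounds were dissolved in DMSO, and growth inhibition was scored by eye. FIC index is the sum, over both agents, of MIC in combination divided by MIC alone. An FIC index ≤0.5 was taken as synergy.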

Staphylococcus aureus [8] = assay: Synergistic antibacterial activity against multidrug-resistant Staphylococcus aureus isolate 3332 assessed as fractional Inhibitory concentration index in presence of methicillin by broth microdilution assay
Staphylococcus aureus [9] = assay: Synergistic antibacterial activity against multidrug-resistant Staphylococcus aureus isolate 231 in presence of cefuroxime by broth microdilution assay; how it was run: as §1
Staphylococcus aureus [10] = assay: Synergistic antibacterial activity against multidrug-resistant Staphylococcus aureus isolate 2901 in presence of cefuroxime by broth microdilution assay; how it was run: as §3
Staphylococcus aureus [11] = assay: Synergistic antibacterial activity against multidrug-resistant Staphylococcus aureus isolate 2895 in presence of amoxicillin by broth microdilution assay; how it was run: as §3
Staphylococcus aureus [12] = assay: Synergistic antibacterial activity against multidrug-resistant Staphylococcus aureus isolate 1402 assessed as fractional Inhibitory concentration index in presence of meropenem by broth microdilution assay
How it was run: (§4)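 CLSI broth microdilution run on clinical MRSA isolates with each β-lactam alone, the test agent alone, and the two combined; agents dissolved in DMSO. Growth inhibition was read by eye. FIC index = FIC(compound) + FIC(β-lactam), where each FIC is the MIC in combination divided by the MIC alone. An index ≤0.5 was taken as synergy.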

Staphylococcus aureus [13] = assay: Synergistic antibacterial activity against multidrug-resistant Staphylococcus aureus isolate 1449 in presence of cloxacillin by broth microdilution assay; how it was run: as §1
Staphylococcus aureus [14] = assay: Synergistic antibacterial activity against multidrug-resistant Staphylococcus aureus isolate 2919 in presence of cefuroxime by broth microdilution assay; how it was run: as §3
Staphylococcus aureus [15] = assay: Synergistic antibacterial activity against multidrug-resistant Staphylococcus aureus isolate 256 in presence of methicillin by broth microdilution assay; how it was run: as §3
Staphylococcus aureus [16] = assay: Antibacterial activity against Staphylococcus aureus ATCC 29213 harboring FtsZ 128 mutation after 20 hrs; conditions: ATCC 29213, 20 h
How it was run: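 Broth microdilution MIC per CLSI guidelines, compounds dissolved in DMSO. Resistant mutants were selected by serial passage of ATCC 29213 in LB at 37 °C with shaking at 250 rpm. Each 20 h culture started at half the MIC, and the concentration was doubled at each transfer. Growth inhibition was read by eye, in duplicate.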

Staphylococcus aureus [17] = assay: Synergistic antibacterial activity against multidrug-resistant Staphylococcus aureus isolate 3580 assessed as fractional Inhibitory concentration index in presence of meropenem by broth microdilution assay
Staphylococcus aureus [18] = assay: Synergistic antibacterial activity against multidrug-resistant Staphylococcus aureus isolate 774 in presence of cloxacillin by broth microdilution assay
Staphylococcus aureus [19] = assay: Synergistic antibacterial activity against multidrug-resistant Staphylococcus aureus isolate 200 assessed as fractional Inhibitory concentration index in presence of meropenem by broth microdilution assay; how it was run: as §4
Staphylococcus aureus [20] = assay: Synergistic antibacterial activity against multidrug-resistant Staphylococcus aureus isolate 774 in presence of methicillin by broth microdilution assay
Staphylococcus aureus [21] = assay: Synergistic antibacterial activity against multidrug-resistant Staphylococcus aureus isolate 2973 in presence of cloxacillin by broth microdilution assay; how it was run: as §3
Staphylococcus aureus [22] = assay: Synergistic antibacterial activity against multidrug-resistant Staphylococcus aureus isolate 2973 assessed as fractional Inhibitory concentration index in presence of cloxacillin by broth microdilution assay
Staphylococcus aureus [23] = assay: Synergistic antibacterial activity against multidrug-resistant Staphylococcus aureus isolate 2901 assessed as fractional Inhibitory concentration index in presence of meropenem by broth microdilution assay
Staphylococcus aureus [24] = assay: Synergistic antibacterial activity against multidrug-resistant Staphylococcus aureus isolate 3580 assessed as fractional Inhibitory concentration index in presence of cloxacillin by broth microdilution assay
Staphylococcus aureus [25] = assay: Antibacterial activity against multidrug-resistant Staphylococcus aureus isolate 200 by broth microdilution assay; how it was run: as §2
Staphylococcus aureus [26] = assay: Synergistic antibacterial activity against multidrug-resistant Staphylococcus aureus isolate 3267 in presence of methicillin by broth microdilution assay; how it was run: as §3
Staphylococcus aureus [27] = assay: Antibacterial activity against multidrug-resistant Staphylococcus aureus isolate 3267 by broth microdilution assay; how it was run: as §2
Staphylococcus aureus [28] = assay: Synergistic antibacterial activity against multidrug-resistant Staphylococcus aureus isolate 3267 in presence of amoxicillin by broth microdilution assay; how it was run: as §3
Staphylococcus aureus [29] = assay: Synergistic antibacterial activity against multidrug-resistant Staphylococcus aureus isolate 1402 assessed as fractional Inhibitory concentration index in presence of amoxicillin by broth microdilution assay; how it was run: as §4
Staphylococcus aureus [30] = assay: Antibacterial activity against multidrug-resistant Staphylococcus aureus isolate 231 by broth microdilution assay; how it was run: as §2
Staphylococcus aureus [31] = assay: Synergistic antibacterial activity against multidrug-resistant Staphylococcus aureus isolate 2901 assessed as fractional Inhibitory concentration index in presence of methicillin by broth microdilution assay
Staphylococcus aureus [32] = assay: Synergistic antibacterial activity against multidrug-resistant Staphylococcus aureus isolate 3580 in presence of methicillin by broth microdilution assay
Staphylococcus aureus [33] = assay: Synergistic antibacterial activity against multidrug-resistant Staphylococcus aureus isolate 200 in presence of amoxicillin by broth microdilution assay; how it was run: as §1
Staphylococcus aureus [34] = assay: Synergistic antibacterial activity against multidrug-resistant Staphylococcus aureus isolate 3411 in presence of cloxacillin by broth microdilution assay
Staphylococcus aureus [35] = assay: Synergistic antibacterial activity against multidrug-resistant Staphylococcus aureus isolate 3411 in presence of cefuroxime by broth microdilution assay

CCCCCCCCCNc1ccc(F)c(C(N)=O)c1F
MIC (Staphylococcus aureus [1]): 4 µg/mL | fractional inhibitory concentration index (FICI) (Staphylococcus aureus [2]): 1 | fractional inhibitory concentration index (FICI) (Staphylococcus aureus [3]): 0.1 | MIC (Staphylococcus aureus [4]): 2 µg/mL | MIC (Staphylococcus aureus [5]): 16 µg/mL (≈ 53.6 µM) | fractional inhibitory concentration index (FICI) (Staphylococcus aureus [6]): 0.3 | MIC (Escherichia coli): > 64 µg/mL | MIC (Staphylococcus aureus [7]): 4 µg/mL | fractional inhibitory concentration index (FICI) (Staphylococcus aureus [8]): 0.3 | MIC (Staphylococcus aureus [9]): 4 µg/mL | MIC (Staphylococcus aureus [10]): 2 µg/mL | MIC (Staphylococcus aureus [11]): 16 µg/mL | fractional inhibitory concentration index (FICI) (Staphylococcus aureus [12]): 5 | MIC (Staphylococcus aureus [13]): 0.5 µg/mL | MIC (Staphylococcus aureus [14]): 2 µg/mL | MIC (Staphylococcus aureus [15]): 4 µg/mL | MIC (Staphylococcus aureus [16]): 128 µg/mL (≈ 429 µM) | fractional inhibitory concentration index (FICI) (Staphylococcus aureus [17]): 1.3 | MIC (Staphylococcus aureus [18]): 1 µg/mL | fractional inhibitory concentration index (FICI) (Staphylococcus aureus [19]): 8 | MIC (Staphylococcus aureus [20]): 4 µg/mL | MIC (Staphylococcus aureus [21]): 1 µg/mL | fractional inhibitory concentration index (FICI) (Staphylococcus aureus [22]): 0.1 | fractional inhibitory concentration index (FICI) (Staphylococcus aureus [23]): 4 | fractional inhibitory concentration index (FICI) (Staphylococcus aureus [24]): 0.5 | MIC (Staphylococcus aureus [25]): 1020 µg/mL (≈ 3430 µM) | MIC (Staphylococcus aureus [26]): 4 µg/mL | MIC (Staphylococcus aureus [27]): 1020 µg/mL (≈ 3430 µM) | MIC (Staphylococcus aureus [28]): 2 µg/mL | fractional inhibitory concentration index (FICI) (Staphylococcus aureus [29]): 1 | MIC (Staphylococcus aureus [30]): 8 µg/mL (≈ 26.8 µM) | fractional inhibitory concentration index (FICI) (Staphylococcus aureus [31]): 0 | MIC (Staphylococcus aureus [32]): 2 µg/mL | MIC (Staphylococcus aureus [33]): 8 µg/mL | MIC (Staphylococcus aureus [34]): 1 µg/mL | MIC (Staphylococcus aureus [35]): 2 µg/mL
